Data taken from ChEMBL document CHEMBL5532683, “Design, Synthesis, and Bioevaluation of Transcriptional Enhanced Assocciated Domain (TEAD) PROTAC Degraders” (ACS Med Chem Lett, 2024).
The source made the active and inactive calls. The rule behind the calls is not given here.

Tests used:
NCI-H226 [1] = test: Antiproliferative activity against human NCI-H226 cells incubated for 120 hrs by Celltiter-glo luminescent assay; type: functional, cell-based; conditions: NCI-H226, 120 h
Summary of the method: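 5-day exposure of NF2-deficient NCI-H226 cells to compounds at a range of concentrations; IC50 taken as mean ± SEM of four independent replicates.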

[2] = target: T1, Protein cereblon-TEAD (Homo sapiens) (UniProt P28347+Q96SW2+Q15561+Q15562+Q99594); test: Protac activity at CRBN/TEAD in human NCI-H226 cells at 1 to 10 uM incubated for 24 hrs by Western blot analysis; type: cell-based; conditions: dose 1-10 µM
Summary of the method: (§1)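 NCI-H226 cells exposed 24 h to 0.1, 1 or 10 μM compound. TEAD detected with pan-TEAD antibody by Western blot and quantified as percent degradation. Mean ± SEM of three independent replicates.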

[3] = target: T1, Protein cereblon-TEAD (Homo sapiens); test: Protac activity at CRBN/TEAD in human NCI-H226 cells at 0.1 uM incubated for 24 hrs by Western blot analysis; type: cell-based; summary of the method: as §1
Protein cereblon-TEAD = test: Protac activity at CRBN/TEAD in human NCI-H226 cells incubated for 24 hrs by Western blot analysis; type: cell-based
Summary of the method: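 NCI-H226 cells exposed 24 h to compound across a broad concentration range. Pan-TEAD Western blot quantified; DC50 (half-maximal degradation concentration) derived. Mean ± SEM of three independent replicates.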

NCI-H226 [4] = test: Downregulation of CYR61 gene expression in human NCI-H226 cells incubated for 8 hrs by RT-qPCR analysis; type: functional, cell-based; conditions: dose 0.5-1 µM
Summary of the method: (§2)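 NCI-H226 cells exposed to 0.5 or 1 μM compound for 8 h. Transcript levels measured by qPCR. Mean ± SEM of three independent replicates.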

[5] = target: Protein cereblon/Programmed cell death protein 2 (Homo sapiens) (UniProt Q96SW2+Q16342); test: Protac activity at CRBN/PDCD2 in human NCI-H226 cells at 0.01 to 10 uM incubated for 24 hrs by Western blot analysis; type: cell-based; conditions: dose 0.01-10 µM
Summary of the method: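 PDCD2 degradation in NCI-H226 cells after 24 h with compound at 0.01, 0.1, 1 and 10 μM, assessed by Western blot.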

[6] = target: Protein cereblon/Transcriptional enhancer factor TEF-3 (Homo sapiens) (UniProt Q96SW2+Q15561); test: Protac activity at CRBN (unknown origin) /Flag-tagged TEAD4 (unknown origin) transfected in HEK293T cells at 9.75 to 1000 nM pretreated with cycloheximide for 2 hrs followed by compound addition and measured after 24 hrs by Western blot analysis; type: cell-based; conditions: dose 9.75-1000 nM
Summary of the method: (§3)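 293T cells transfected separately with Flag-TEAD1, -2, -3 or -4. Pretreated 2 h with 200 μg/mL cycloheximide, then 24 h with compound at a series of concentrations. Isoform detected by anti-Flag Western blot and quantified. DC50 or maximal degradation derived. Mean ± SEM of three independent replicates.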

NCI-H226 [7] = test: Downregulation of CTGF gene expression in human NCI-H226 cells incubated for 8 hrs by RT-qPCR analysis; type: functional, cell-based; conditions: dose 0.5-1 µM; summary of the method: as §2
NCI-H226 [8] = test: Downregulation of NPPB gene expression in human NCI-H226 cells incubated for 8 hrs by RT-qPCR analysis; type: functional, cell-based; conditions: dose 0.5-1 µM; summary of the method: as §2
[9] = target: T1, Protein cereblon-TEAD (Homo sapiens); test: Protac activity at CRBN/TEAD in human NCI-H226 cells at 1 uM incubated for 10 to 24 hrs by Western blot analysis; type: cell-based; conditions: time 10-24 hrs
Summary of the method: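 Time course in NCI-H226 cells: 1 μM compound for 1 to 24 h, pan-TEAD Western blot quantified. Mean ± SEM of three independent replicates.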

NCI-H226 [10] = test: Upregulation of FBXO32 gene expression in human NCI-H226 cells incubated for 8 hrs by RT-qPCR analysis; type: functional, cell-based; conditions: dose 0.5-1 µM; summary of the method: as §2
NCI-H226 [11] = test: Downregulation of AMOTL2 gene expression in human NCI-H226 cells incubated for 8 hrs by RT-qPCR analysis; type: functional, cell-based; conditions: dose 0.5-1 µM; summary of the method: as §2
[12] = target: Protein cereblon/Transcriptional enhancer factor TEF-4 (Homo sapiens, UniProt Q96SW2+Q15562); test: Protac activity at CRBN (unknown origin) /Flag-tagged TEAD2 (unknown origin) transfected in HEK293T cells pretreated with cycloheximide for 2 hrs followed by compound addition and measured after 24 hrs by Western blot analysis; type: cell-based; summary of the method: as §3
[13] = target: T1, Protein cereblon-TEAD (Homo sapiens); test: Protac activity at CRBN/TEAD in human NCI-H226 cells at 1 uM preincubated with VT107 for 1 hr followed by compound addition and measured after 8 hrs by Western blot analysis; type: cell-based
Summary of the method: (§4)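 Rescue design: NCI-H226 cells pretreated 1 h with BafA1, MG132, thalidomide or VT107, then cotreated 8 h with compound. Protein levels measured by Western blot.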

[14] = target: T1, Protein cereblon-TEAD (Homo sapiens); test: Protac activity at CRBN/TEAD in human NCI-H226 cells at 1 uM preincubated with thalidomide for 1 hr followed by compound addition and measured after 8 hrs by Western blot analysis; type: cell-based; summary of the method: as §4
[15] = target: T1, Protein cereblon-TEAD (Homo sapiens); test: Protac activity at CRBN/TEAD in human NCI-H226 cells at 1 uM preincubated with MG132 for 1 hr followed by compound addition and measured after 8 hrs by Western blot analysis; type: cell-based; summary of the method: as §4
NCI-H2452 = test: Antiproliferative activity against human NCI-H2452 cells incubated for 120 hrs by Celltiter-glo luminescent assay; type: functional, cell-based; conditions: NCI-H2452, 120 h
Summary of the method: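 NCI-H2452 cells (wild-type NF2) exposed to compound over a concentration range; IC50 estimated from the dose-response.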

[16] = target: Protein cereblon/Transcriptional enhancer factor TEF-1 (Homo sapiens) (UniProt P28347+Q96SW2); test: Protac activity at CRBN (unknown origin) /Flag-tagged TEAD1 (unknown origin) transfected in HEK293T cells at 9.75 to 1000 nM pretreated with cycloheximide for 2 hrs followed by compound addition and measured after 24 hrs by Western blot analysis; type: cell-based; conditions: dose 9.75-1000 nM; summary of the method: as §3
[17] = target: Protein cereblon/Transcriptional enhancer factor TEF-5 (Homo sapiens) (UniProt Q96SW2+Q99594); test: Protac activity at CRBN (unknown origin) /Flag-tagged TEAD3 (unknown origin) transfected in HEK293T cells at 9.75 to 1000 nM pretreated with cycloheximide for 2 hrs followed by compound addition and measured after 24 hrs by Western blot analysis; type: cell-based; conditions: dose 9.75-1000 nM; summary of the method: as §3
[18] = target: T1, Protein cereblon-TEAD (Homo sapiens); test: Protac activity at CRBN/TEAD in human NCI-H226 cells at 1 uM preincubated with BafA1 for 1 hr followed by compound addition and measured after 8 hrs by Western blot analysis; type: cell-based; summary of the method: as §4
NCI-H226 [19] = test: Downregulation of IGFBP3 gene expression in human NCI-H226 cells incubated for 8 hrs by RT-qPCR analysis; type: functional, cell-based; conditions: dose 0.5-1 µM; summary of the method: as §2

T1 sequence (Q15562 whole entry partner): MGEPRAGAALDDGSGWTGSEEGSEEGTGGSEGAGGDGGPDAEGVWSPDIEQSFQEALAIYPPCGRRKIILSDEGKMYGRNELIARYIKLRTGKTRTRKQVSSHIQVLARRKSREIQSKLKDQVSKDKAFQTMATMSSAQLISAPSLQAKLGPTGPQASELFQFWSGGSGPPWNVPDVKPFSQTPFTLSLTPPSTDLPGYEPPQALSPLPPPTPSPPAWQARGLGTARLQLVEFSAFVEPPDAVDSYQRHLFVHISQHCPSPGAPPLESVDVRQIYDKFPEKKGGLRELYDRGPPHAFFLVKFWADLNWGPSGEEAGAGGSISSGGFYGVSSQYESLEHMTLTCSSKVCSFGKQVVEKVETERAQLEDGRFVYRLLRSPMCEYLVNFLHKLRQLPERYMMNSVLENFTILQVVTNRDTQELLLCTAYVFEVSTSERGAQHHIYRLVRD
T1 sequence (Q96SW2 whole entry partner): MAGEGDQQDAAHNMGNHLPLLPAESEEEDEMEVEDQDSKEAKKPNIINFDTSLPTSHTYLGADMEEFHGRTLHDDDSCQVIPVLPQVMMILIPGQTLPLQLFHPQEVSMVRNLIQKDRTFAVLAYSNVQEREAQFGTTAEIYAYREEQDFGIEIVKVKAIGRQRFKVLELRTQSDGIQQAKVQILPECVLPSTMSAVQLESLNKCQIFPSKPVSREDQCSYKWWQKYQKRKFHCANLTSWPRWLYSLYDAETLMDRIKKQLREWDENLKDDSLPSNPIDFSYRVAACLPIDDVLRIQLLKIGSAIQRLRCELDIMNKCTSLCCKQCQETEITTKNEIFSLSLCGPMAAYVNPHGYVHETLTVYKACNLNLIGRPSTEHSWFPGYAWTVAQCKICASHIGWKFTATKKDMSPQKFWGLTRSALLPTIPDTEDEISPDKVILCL
T1 sequence (Q99594 2-435 partner limits assumed): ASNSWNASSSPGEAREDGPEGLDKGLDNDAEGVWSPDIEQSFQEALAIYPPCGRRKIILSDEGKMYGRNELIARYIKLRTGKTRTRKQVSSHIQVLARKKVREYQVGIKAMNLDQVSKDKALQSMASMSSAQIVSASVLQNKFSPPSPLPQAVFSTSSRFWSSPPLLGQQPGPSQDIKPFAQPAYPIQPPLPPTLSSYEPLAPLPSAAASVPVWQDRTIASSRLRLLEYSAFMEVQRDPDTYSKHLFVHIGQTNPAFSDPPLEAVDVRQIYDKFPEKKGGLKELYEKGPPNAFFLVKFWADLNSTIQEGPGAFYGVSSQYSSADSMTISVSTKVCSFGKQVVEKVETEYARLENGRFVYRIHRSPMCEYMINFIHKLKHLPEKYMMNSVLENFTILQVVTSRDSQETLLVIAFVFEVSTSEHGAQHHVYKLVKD
T1 sequence (P28347 whole entry): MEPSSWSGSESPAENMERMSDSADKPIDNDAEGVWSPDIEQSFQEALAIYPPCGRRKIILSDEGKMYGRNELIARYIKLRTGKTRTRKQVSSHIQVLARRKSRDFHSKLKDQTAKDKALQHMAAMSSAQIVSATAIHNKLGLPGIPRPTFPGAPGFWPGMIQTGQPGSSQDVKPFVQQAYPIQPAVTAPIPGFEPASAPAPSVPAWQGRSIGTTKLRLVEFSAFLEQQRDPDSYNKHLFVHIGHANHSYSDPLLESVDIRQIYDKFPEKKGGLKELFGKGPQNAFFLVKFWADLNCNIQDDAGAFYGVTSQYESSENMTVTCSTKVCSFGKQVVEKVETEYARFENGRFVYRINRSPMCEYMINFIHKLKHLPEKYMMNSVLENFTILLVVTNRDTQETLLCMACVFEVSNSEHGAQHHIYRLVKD
T1 sequence (Q15561 whole entry partner): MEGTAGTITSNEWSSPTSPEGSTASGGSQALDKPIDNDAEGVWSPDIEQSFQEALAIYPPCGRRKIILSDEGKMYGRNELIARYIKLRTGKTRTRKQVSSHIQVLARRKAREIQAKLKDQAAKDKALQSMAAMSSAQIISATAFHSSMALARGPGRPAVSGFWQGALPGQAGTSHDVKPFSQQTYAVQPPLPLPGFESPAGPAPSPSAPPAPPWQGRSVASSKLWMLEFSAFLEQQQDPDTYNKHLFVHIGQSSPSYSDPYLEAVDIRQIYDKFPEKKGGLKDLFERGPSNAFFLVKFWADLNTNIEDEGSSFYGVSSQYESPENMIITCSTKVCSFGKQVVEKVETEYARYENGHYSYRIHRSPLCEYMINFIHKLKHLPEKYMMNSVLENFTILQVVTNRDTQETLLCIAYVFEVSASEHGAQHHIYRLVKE
Protein cereblon/Transcriptional enhancer factor TEF-3 (Homo sapiens), sequence (Q15561 whole entry, looked up, canonical isoform): as the sequence (Q15561 whole entry partner) above
Protein cereblon/Transcriptional enhancer factor TEF-3 (Homo sapiens), sequence (Q96SW2 whole entry, looked up, canonical isoform): as the sequence (Q96SW2 whole entry partner) above
Protein cereblon/Transcriptional enhancer factor TEF-4, sequence (Q96SW2 whole entry): as the sequence (Q96SW2 whole entry partner) above
Protein cereblon/Transcriptional enhancer factor TEF-4, sequence (Q15562 whole entry): as the sequence (Q15562 whole entry partner) above
Protein cereblon/Transcriptional enhancer factor TEF-5 (Homo sapiens), sequence (Q96SW2 whole entry, looked up): as the sequence (Q96SW2 whole entry partner) above
Protein cereblon/Transcriptional enhancer factor TEF-5 (Homo sapiens), sequence (Q99594 whole entry, looked up): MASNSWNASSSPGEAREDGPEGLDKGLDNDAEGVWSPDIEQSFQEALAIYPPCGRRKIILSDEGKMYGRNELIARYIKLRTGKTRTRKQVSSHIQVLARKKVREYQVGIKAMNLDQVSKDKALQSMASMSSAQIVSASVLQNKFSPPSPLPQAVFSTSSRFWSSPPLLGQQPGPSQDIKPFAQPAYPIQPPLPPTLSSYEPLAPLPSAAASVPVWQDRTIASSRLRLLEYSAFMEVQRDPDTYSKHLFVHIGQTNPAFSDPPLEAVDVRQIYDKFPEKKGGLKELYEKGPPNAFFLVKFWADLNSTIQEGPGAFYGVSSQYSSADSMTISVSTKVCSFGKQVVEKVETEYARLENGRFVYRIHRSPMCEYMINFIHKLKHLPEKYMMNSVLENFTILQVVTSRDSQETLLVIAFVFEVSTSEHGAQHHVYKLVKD
Protein cereblon/Transcriptional enhancer factor TEF-1 (Homo sapiens), sequence (P28347 whole entry, looked up): as the sequence (P28347 whole entry) above
Protein cereblon/Transcriptional enhancer factor TEF-1 (Homo sapiens), sequence (Q96SW2 whole entry, looked up): as the sequence (Q96SW2 whole entry partner) above
Protein cereblon/Programmed cell death protein 2 (Homo sapiens), sequence (Q16342 whole entry, looked up): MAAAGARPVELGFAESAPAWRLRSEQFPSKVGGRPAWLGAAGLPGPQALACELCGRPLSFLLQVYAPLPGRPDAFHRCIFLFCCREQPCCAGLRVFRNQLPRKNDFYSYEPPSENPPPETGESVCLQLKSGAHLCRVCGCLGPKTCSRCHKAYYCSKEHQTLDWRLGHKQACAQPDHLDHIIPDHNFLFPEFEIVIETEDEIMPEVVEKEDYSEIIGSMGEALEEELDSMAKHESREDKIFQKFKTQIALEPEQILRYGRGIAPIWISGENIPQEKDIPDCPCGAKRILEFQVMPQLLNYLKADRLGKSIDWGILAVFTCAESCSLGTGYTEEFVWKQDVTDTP
Protein cereblon/Programmed cell death protein 2 (Homo sapiens), sequence (Q96SW2 whole entry, looked up): as the sequence (Q96SW2 whole entry partner) above

In the case of C[C@H](NC(=O)c1ccc2c(-c3ccc(C(F)(F)F)cc3)cccc2c1)c1cccc(NCCNc2cccc3c2C(=O)N(C2CCC(=O)NC2=O)C3=O)n1 (some centres undefined), the IC50 (NCI-H226 [1]) is reported as 1510 nM.

For C[C@H](NC(=O)c1ccc2c(-c3ccc(C(F)(F)F)cc3)cccc2c1)c1cccc(NCCOCCOCCOCCNc2ccc3c(c2)C(=O)N(C2CCC(=O)NC2=O)C3=O)n1 (some centres undefined), the IC50 (NCI-H226 [1]) was 230 nM and the Activity [2] was “Active”.

C[C@H](NC(=O)c1ccc2c(-c3ccc(C(F)(F)F)cc3)cccc2c1)c1cccc(NCCCCNc2cccc3c2C(=O)N(C2CCC(=O)NC2=O)C3=O)n1 (some centres undefined) was tested, and the IC50 (NCI-H226 [1]) was 1180 nM.

Work on C[C@H](NC(=O)c1ccc2c(-c3ccc(C(F)(F)F)cc3)cccc2c1)c1cccc(NCCCCCCCCNc2cccc3c2C(=O)N(C2CCC(=O)NC2=O)C3=O)n1 (some centres undefined) yielded an IC50 (NCI-H226 [1]) of 5110 nM.

Work on C[C@H](NC(=O)c1ccc2c(-c3ccc(C(F)(F)F)cc3)cccc2c1)c1cccc(NCCCCCCNc2cccc3c2C(=O)N(C2CCC(=O)NC2=O)C3=O)n1 (some centres undefined) yielded an IC50 (NCI-H226 [1]) of 1150 nM.

In the case of C[C@H](NC(=O)c1ccc2c(-c3ccc(C(F)(F)F)cc3)cccc2c1)c1cccc(NCCOCCOCCOCCNc2cccc3c2C(=O)N(C2CCC(=O)NC2=O)C3=O)n1 (some centres undefined), the IC50 (NCI-H226 [1]) is reported as 260 nM, the Activity [3] is reported as 45.1% and the Activity [2] is reported as “Active”. For the same compound, the DC50 (Protein cereblon-TEAD) was 39.7 nM.

Compound C[C@H](NC(=O)c1ccc2c(-c3ccc(C(F)(F)F)cc3)cccc2c1)c1cccc(NCCOCCNc2cccc3c2C(=O)N(C2CCC(=O)NC2=O)C3=O)n1 (some centres undefined) has an IC50 (NCI-H226 [1]) of 340 nM.

Compound C[C@H](NC(=O)c1ccc2c(-c3ccc(C(F)(F)F)cc3)cccc2c1)c1cccc(NCCCCCCCNc2cccc3c2C(=O)N(C2CCC(=O)NC2=O)C3=O)n1 (some centres undefined) has an IC50 (NCI-H226 [1]) of 2650 nM.

For C[C@H](NC(=O)c1ccc2c(-c3ccc(C(F)(F)F)cc3)cccc2c1)c1cccc(NCCCNc2cccc3c2C(=O)N(C2CCC(=O)NC2=O)C3=O)n1 (some centres undefined), the IC50 (NCI-H226 [1]) was 940 nM.

In the case of C[C@H](NC(=O)c1ccc2c(-c3ccc(C(F)(F)F)cc3)cccc2c1)c1cccc(NCCOCCOCCNc2cccc3c2C(=O)N(C2CCC(=O)NC2=O)C3=O)n1 (some centres undefined), the IC50 (NCI-H226 [1]) is reported as 290 nM and the Activity [2] is reported as “Active”.

For C[C@H](NC(=O)c1ccc2c(-c3ccc(C(F)(F)F)cc3)cccc2c1)c1cccc(NCCOCCOCCNc2ccc3c(c2)C(=O)N(C2CCC(=O)NC2=O)C3=O)n1 (some centres undefined), the Activity (NCI-H226 [4]) was “Active”, the Activity [5] was “inactive” and the Activity [6] was “inactive”. For the same compound, the Activity (NCI-H226 [7]) was “Active”, the Activity (NCI-H226 [8]) was “Active” and the Activity [9] was “Active”. For the same compound, the IC50 (NCI-H226 [1]) was 210 nM, the Activity (NCI-H226 [10]) was “Active” and the Activity [3] was 42.4%. For the same compound, the Activity [2] was “Active”, the Activity (NCI-H226 [11]) was “Active” and the DC50 [12] was 54.1 nM. For the same compound, the Activity [13] was “inactive”, the Activity [14] was “inactive” and the DC50 (Protein cereblon-TEAD) was 32.7 nM. The Activity [15] was “inactive”, the IC50 (NCI-H2452) was > 10 µM and the Emax [16] was 40%. For the same compound, the Activity [17] was “inactive”, the Activity [18] was “Active” and the Activity (NCI-H226 [19]) was “Active”.

For C[C@H](NC(=O)c1ccc2c(-c3ccc(C(F)(F)F)cc3)cccc2c1)c1cccc(NCCOCCNc2ccc3c(c2)C(=O)N(C2CCC(=O)NC2=O)C3=O)n1 (some centres undefined), the IC50 (NCI-H226 [1]) was 350 nM.

C[C@H](NC(=O)c1ccc2c(-c3ccc(C(F)(F)F)cc3)cccc2c1)c1cccc(NCCCCCNc2cccc3c2C(=O)N(C2CCC(=O)NC2=O)C3=O)n1 (some centres undefined) gave an IC50 (NCI-H226 [1]) of 810 nM.

For C[C@H](NC(=O)c1ccc2c(-c3ccc(C(F)(F)F)cc3)cccc2c1)c1cccc(N)n1, the IC50 (NCI-H226 [1]) was 30 nM.
